Values after ≈ are worked out from the molar mass of the structure shown.
Tests used:
[1] = Inhibition of LpxC C63A mutant in Escherichia coli […] preincubated for 30 mins followed by incubation for 10 mins by spectrophotometric analysis
Escherichia coli [2] = experiment: Antibacterial activity against Escherichia coli D22 incubated assessed as prevention of visible growth for 20 hrs by two-fold serial microbroth dilution method; format: functional
How it was run: (§1)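 Broth microdilution in LB with 5% DMSO. Overnight cultures (LB, 37 °C, 200 rpm) were diluted 1:100 and added to a twofold compound dilution series in DMSO, giving 5·10^6 cfu·mL⁻¹ and final compound 64 to 0.25 µg·mL⁻¹. Plates were incubated 20 h at 37 °C. MIC was taken as the lowest concentration with no visible growth. At least three runs on separate days.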

Escherichia coli [3] = experiment: Antibacterial activity against Escherichia coli D22 assessed as zone of growth inhibition at 10 mmol incubated for overnight by disc diffusion method; format: functional; details: dose 10 mM; time 12 hrs
How it was run: (§2)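 Overnight LB cultures (37 °C, 200 rpm), 150 µL spread on LB agar. 15 µL of compound (10 mM stock in DMSO) was applied to 6 mm filter paper disks, with DMSO as negative and CHIR-090 as positive control. Plates were incubated overnight at 37 °C and the diameter of the growth-inhibition zone was measured. At least three runs on separate days.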

Escherichia coli [4] = experiment: Antibacterial activity against Escherichia coli BL21 (DE3) assessed as zone of growth inhibition at 10 mmol incubated for overnight by disc diffusion method; format: functional; details: dose 10 mM; time 12 hrs; how it was run: as §2
Escherichia coli [5] = experiment: Antibacterial activity against Escherichia coli BL21 (DE3) assessed as prevention of visible growth incubated for 20 hrs by two-fold serial microbroth dilution method; format: functional; how it was run: as §1

In the case of `O=C(CO[C@@H](Cn1ccnn1)c1ccc(C#Cc2ccccc2)cc1)NO`, the IC50 [1] is reported as greater than 200 µM, the MIC (Escherichia coli [2]) is reported as no less than 32 µg/mL and the “inhibition zone (IZ)” value (Escherichia coli [3]) is reported as 11 mm. For the same compound, the “inhibition zone (IZ)” value (Escherichia coli [4]) was less than 6 mm and the MIC (Escherichia coli [5]) was greater than 64 µg/mL.
For `O=C(CO[C@@H](Cn1cc(-c2ccccc2)nn1)c1ccc(C#Cc2ccccc2)cc1)NO`, the IC50 [1] was greater than 200 µM, the MIC (Escherichia coli [2]) was 32 µg/mL (≈ 73 µM) and the “inhibition zone (IZ)” value (Escherichia coli [3]) was 8.7 mm. The “inhibition zone (IZ)” value (Escherichia coli [4]) was less than 6 mm and the MIC (Escherichia coli [5]) was greater than 64 µg/mL.
For `O=C(CO[C@H](Cn1cc(-c2ccccc2)nn1)c1ccc(C#Cc2ccccc2)cc1)NO`, the IC50 [1] was 10.4 µM, the MIC (Escherichia coli [2]) was 0.25 µg/mL (≈ 0.57 µM) and the “inhibition zone (IZ)” value (Escherichia coli [3]) was 12.3 mm. For the same compound, the “inhibition zone (IZ)” value (Escherichia coli [4]) was less than 6 mm and the MIC (Escherichia coli [5]) was greater than 64 µg/mL.
In the case of `O=C(CO[C@H](Cn1nncc1CO)c1ccc(C#Cc2ccccc2)cc1)NO`, the IC50 [1] is reported as 23.4 µM, the MIC (Escherichia coli [2]) is reported as 1 µg/mL (≈ 2.55 µM) and the “inhibition zone (IZ)” value (Escherichia coli [3]) is reported as 29.5 mm. For the same compound, the “inhibition zone (IZ)” value (Escherichia coli [4]) was 10.3 mm and the MIC (Escherichia coli [5]) was greater than 64 µg/mL.
In the case of `O=C(CO[C@H](Cn1cc(CO)nn1)c1ccc(C#Cc2ccccc2)cc1)NO`, the IC50 [1] is reported as 8.5 µM, the MIC (Escherichia coli [2]) is reported as 4 µg/mL (≈ 10.2 µM) and the “inhibition zone (IZ)” value (Escherichia coli [3]) is reported as 20.7 mm. For the same compound, the “inhibition zone (IZ)” value (Escherichia coli [4]) was less than 6 mm and the MIC (Escherichia coli [5]) was greater than 64 µg/mL.
For `O=C(CO[C@H](Cn1cc(-c2ccccc2)nn1)c1ccc(OCc2ccccc2)cc1)NO`, the IC50 [1] was greater than 200 µM, the MIC (Escherichia coli [2]) was 32 µg/mL (≈ 72 µM) and the “inhibition zone (IZ)” value (Escherichia coli [3]) was 10 mm. The “inhibition zone (IZ)” value (Escherichia coli [4]) was less than 6 mm and the MIC (Escherichia coli [5]) was greater than 64 µg/mL.
With `O=C(CO[C@@H](CO)c1ccc(C#Cc2ccccc2)cc1)NO` the IC50 [1] was greater than 200 µM, the MIC (Escherichia coli [2]) was 32 µg/mL (≈ 103 µM) and the “inhibition zone (IZ)” value (Escherichia coli [3]) was 13 mm. The “inhibition zone (IZ)” value (Escherichia coli [4]) was less than 6 mm and the MIC (Escherichia coli [5]) was greater than 64 µg/mL.
With `C[C@@H](O)[C@H](NC(=O)c1ccc(C#Cc2ccc(CN3CCOCC3)cc2)cc1)C(=O)NO` the IC50 [1] was 0.076 µM, the MIC (Escherichia coli [2]) was 0.031 µg/mL (≈ 0.0709 µM) and the “inhibition zone (IZ)” value (Escherichia coli [3]) was 37.5 mm. The “inhibition zone (IZ)” value (Escherichia coli [4]) was 31.7 mm and the MIC (Escherichia coli [5]) was 0.25 µg/mL (≈ 0.571 µM).
In the case of `O=C(CO[C@H](Cn1ccnn1)c1ccc(OCc2ccccc2)cc1)NO`, the IC50 [1] is reported as greater than 200 µM, the MIC (Escherichia coli [2]) is reported as greater than 64 µg/mL and the “inhibition zone (IZ)” value (Escherichia coli [3]) is reported as 15 mm. For the same compound, the “inhibition zone (IZ)” value (Escherichia coli [4]) was less than 6 mm and the MIC (Escherichia coli [5]) was greater than 64 µg/mL.
For `O=C(CO[C@H](Cn1nncc1-c1ccccc1)c1ccc(C#Cc2ccccc2)cc1)NO`, the IC50 [1] was greater than 20 µM, the MIC (Escherichia coli [2]) was 8 µg/mL (≈ 18.2 µM) and the “inhibition zone (IZ)” value (Escherichia coli [3]) was 10.7 mm. The “inhibition zone (IZ)” value (Escherichia coli [4]) was less than 6 mm and the MIC (Escherichia coli [5]) was greater than 64 µg/mL.
For `O=C(CO[C@H](CO)c1ccc(C#Cc2ccccc2)cc1)NO`, the IC50 [1] was 86.2 µM, the MIC (Escherichia coli [2]) was 1 µg/mL (≈ 3.21 µM) and the “inhibition zone (IZ)” value (Escherichia coli [3]) was 20.5 mm. The “inhibition zone (IZ)” value (Escherichia coli [4]) was 9.5 mm and the MIC (Escherichia coli [5]) was 64 µg/mL (≈ 206 µM).
For `O=C(CO[C@H](Cn1ccnn1)c1ccc(C#Cc2ccccc2)cc1)NO`, the IC50 [1] was 36 µM, the MIC (Escherichia coli [2]) was 1 µg/mL (≈ 2.76 µM) and the “inhibition zone (IZ)” value (Escherichia coli [3]) was 21 mm. For the same compound, the “inhibition zone (IZ)” value (Escherichia coli [4]) was less than 6 mm and the MIC (Escherichia coli [5]) was greater than 64 µg/mL.

From ChEMBL document CHEMBL4725237, “Synthesis and biological evaluation of triazolyl-substituted benzyloxyacetohydroxamic acids as LpxC inhibitors” (Bioorg Med Chem, 2020)
